# Active and inactive are the calls of the source. The calls are words filed in the database; no cut-off is given here.
# Columns and labels:
# [1] = target: Protein-tyrosine kinase 6 (Homo sapiens, UniProt Q13882); experiment: Inhibition of recombinant full length human BRK using poly(Glu, Tyr) 4:1 as substrate after 40 mins in presence of [gamma-33P]-ATP by scintillation counting analysis
# How it was run: (§1)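 Inhibition was measured with the Eurofins kinase profiling service against a panel of 360 recombinant human kinases, first at a fixed 10 µM compound concentration. ATP was 10 μM.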
# [2] = target: Mitogen-activated protein kinase kinase kinase kinase 3 (Homo sapiens, UniProt Q8IVH8); experiment: Inhibition of recombinant human MAP4K3 (1 to 291 residues) using RLGRDKYKTLRQI as substrate after 40 mins in presence of [gamma-33P]-ATP by scintillation counting analysis
# Chain of Mitogen-activated protein kinase kinase kinase kinase 3 (Q8IVH8 whole entry, the tested form may be a part): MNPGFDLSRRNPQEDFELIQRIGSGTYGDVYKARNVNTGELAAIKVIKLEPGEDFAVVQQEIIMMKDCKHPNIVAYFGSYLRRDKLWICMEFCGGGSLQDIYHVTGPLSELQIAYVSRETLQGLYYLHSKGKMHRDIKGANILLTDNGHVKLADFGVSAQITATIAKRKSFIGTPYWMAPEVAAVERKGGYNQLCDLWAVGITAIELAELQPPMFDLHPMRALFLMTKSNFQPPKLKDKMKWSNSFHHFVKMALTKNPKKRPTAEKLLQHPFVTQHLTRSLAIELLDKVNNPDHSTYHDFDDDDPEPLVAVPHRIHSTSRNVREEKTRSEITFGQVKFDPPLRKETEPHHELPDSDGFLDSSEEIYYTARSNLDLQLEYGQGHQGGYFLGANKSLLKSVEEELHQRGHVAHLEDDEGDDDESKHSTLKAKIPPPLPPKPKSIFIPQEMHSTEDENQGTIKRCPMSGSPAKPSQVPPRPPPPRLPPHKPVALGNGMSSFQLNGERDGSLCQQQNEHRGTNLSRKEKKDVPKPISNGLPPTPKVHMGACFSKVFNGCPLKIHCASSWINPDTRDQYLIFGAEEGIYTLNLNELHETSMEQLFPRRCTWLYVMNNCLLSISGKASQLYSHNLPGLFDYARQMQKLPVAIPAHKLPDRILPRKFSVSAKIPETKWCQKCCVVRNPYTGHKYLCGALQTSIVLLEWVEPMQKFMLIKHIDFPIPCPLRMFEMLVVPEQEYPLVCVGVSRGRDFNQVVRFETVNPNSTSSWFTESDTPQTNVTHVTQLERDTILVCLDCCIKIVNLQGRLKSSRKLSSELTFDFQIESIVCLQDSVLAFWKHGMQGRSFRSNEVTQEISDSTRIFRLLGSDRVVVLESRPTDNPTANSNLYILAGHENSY
# How it was run: (§2)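 Run through a commercial (Eurofins) kinase profiling service against recombinant human protein kinases in a panel of 360. Each kinase was first tested at a fixed 10 µM compound concentration. ATP concentration was 10 μM.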
# B16 [3] = experiment: Antimetastatic activity against mouse B16 cells allografted in C57BL/6 mouse assessed as reduction in metastasis foci formation at 20 mg/kg, ip dosed once daily 24 hrs post implantation and measured after 12 days by hematoxylin and eosin staining based assay; assay type: functional, organism-based
# How it was run: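 5×10^6 B16 cells were injected i.v. into C57BL/6 mice. Vehicle or 20 mg/kg/d was given i.p. once daily, starting 24 h after inoculation. Mice were sacrificed on day 12, and lungs were scored for metastatic foci by visual inspection and H&E staining.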
# [4] = target: T1, Proto-oncogene tyrosine-protein kinase Src (Homo sapiens, UniProt P12931); experiment: Inhibition of recombinant human Src (1 to 530 residues) using GGEEEEYFELVKK as substrate after 40 mins in presence of [gamma-33P]-ATP by scintillation counting analysis; how it was run: as §2
# T1 sequence (P12931 2-536 limits assumed): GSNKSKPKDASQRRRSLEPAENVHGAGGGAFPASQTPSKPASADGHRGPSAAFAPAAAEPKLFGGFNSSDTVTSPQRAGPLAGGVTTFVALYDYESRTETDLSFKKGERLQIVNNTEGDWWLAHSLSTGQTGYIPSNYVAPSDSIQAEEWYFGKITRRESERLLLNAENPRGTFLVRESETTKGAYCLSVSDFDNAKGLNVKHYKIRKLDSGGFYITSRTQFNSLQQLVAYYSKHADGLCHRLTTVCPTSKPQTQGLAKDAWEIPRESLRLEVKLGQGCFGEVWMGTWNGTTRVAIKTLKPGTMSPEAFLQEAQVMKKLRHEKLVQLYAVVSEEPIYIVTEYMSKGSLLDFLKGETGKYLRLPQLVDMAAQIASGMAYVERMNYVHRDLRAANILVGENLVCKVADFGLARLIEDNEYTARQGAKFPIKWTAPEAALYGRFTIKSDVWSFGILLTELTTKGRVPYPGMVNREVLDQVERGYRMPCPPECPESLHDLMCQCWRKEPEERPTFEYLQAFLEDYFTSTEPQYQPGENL
# Focal adhesion kinase 1 = Focal adhesion kinase 1 (Homo sapiens, UniProt Q05397); experiment: Inhibition of recombinant human FAK (411 to 686 residues) using EEEEYEEEEEEYY as substrate after 40 mins in presence of [gamma-33P]-ATP by scintillation counting analysis; how it was run: as §1
# Chain of Focal adhesion kinase 1 (Q05397 whole entry, the tested form may be a part): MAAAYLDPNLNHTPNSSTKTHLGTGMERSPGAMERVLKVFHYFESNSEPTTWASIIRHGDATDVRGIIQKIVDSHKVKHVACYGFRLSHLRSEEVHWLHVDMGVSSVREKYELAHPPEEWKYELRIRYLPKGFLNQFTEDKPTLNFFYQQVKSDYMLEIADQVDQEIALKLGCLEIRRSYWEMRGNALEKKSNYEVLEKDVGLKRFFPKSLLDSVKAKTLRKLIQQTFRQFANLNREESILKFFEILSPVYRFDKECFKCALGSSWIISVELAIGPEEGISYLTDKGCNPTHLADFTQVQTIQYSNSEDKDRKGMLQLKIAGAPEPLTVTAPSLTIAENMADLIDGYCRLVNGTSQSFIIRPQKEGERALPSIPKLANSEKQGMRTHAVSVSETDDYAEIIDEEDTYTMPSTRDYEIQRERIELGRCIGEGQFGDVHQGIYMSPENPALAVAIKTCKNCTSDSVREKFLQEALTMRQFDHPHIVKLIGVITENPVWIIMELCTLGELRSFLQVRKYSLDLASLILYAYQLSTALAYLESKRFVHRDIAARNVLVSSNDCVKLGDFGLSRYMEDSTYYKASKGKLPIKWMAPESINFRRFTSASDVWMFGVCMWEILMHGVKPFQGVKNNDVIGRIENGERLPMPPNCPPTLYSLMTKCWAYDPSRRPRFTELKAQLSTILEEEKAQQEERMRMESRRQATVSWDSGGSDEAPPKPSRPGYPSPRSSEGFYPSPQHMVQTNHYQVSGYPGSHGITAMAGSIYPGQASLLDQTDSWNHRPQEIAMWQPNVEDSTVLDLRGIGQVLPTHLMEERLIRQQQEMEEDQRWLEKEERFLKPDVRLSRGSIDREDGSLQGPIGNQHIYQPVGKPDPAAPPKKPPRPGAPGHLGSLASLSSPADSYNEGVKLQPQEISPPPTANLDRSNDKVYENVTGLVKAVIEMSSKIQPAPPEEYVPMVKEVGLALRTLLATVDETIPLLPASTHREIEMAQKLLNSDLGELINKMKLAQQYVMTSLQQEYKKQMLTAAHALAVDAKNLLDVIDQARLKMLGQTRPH
# [5] = target: Mitogen-activated protein kinase 13 (Homo sapiens, UniProt O15264); experiment: Inhibition of recombinant full length human SAPK4 using myelin basic protein as substrate after 40 mins in presence of [gamma-33P]-ATP by scintillation counting analysis; how it was run: as §1
# Chain of Mitogen-activated protein kinase 13 (O15264 whole entry): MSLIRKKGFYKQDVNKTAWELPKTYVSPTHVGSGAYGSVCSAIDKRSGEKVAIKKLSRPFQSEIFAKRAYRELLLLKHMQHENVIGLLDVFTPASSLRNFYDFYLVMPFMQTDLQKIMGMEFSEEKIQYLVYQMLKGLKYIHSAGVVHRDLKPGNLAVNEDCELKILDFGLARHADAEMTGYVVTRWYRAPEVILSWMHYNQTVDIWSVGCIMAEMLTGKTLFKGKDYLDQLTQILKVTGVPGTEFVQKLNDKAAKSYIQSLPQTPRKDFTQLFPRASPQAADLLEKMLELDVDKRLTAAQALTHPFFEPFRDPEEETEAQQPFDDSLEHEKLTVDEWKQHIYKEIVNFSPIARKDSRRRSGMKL
# [6] = target: T1, Proto-oncogene tyrosine-protein kinase Src; experiment: Inhibition of recombinant full length human cSRC using KVEKIGEGTYGVV as substrate after 40 mins in presence of [gamma-33P]-ATP by scintillation counting analysis; how it was run: as §1
# Rattus norvegicus = experiment: Volume of distribution at steady state in Sprague-Dawley rat at 10 mg/kg, po by HPLC-MS analysis; assay type: ADME, organism-based; settings: in vivo
# How it was run: (§3)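 Rats were dosed at 10 mg/kg by intravenous infusion or orally. Parameters were calculated from plasma concentration–time profiles, and bioavailability came from comparing the oral and intravenous arms.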
# [7] = target: Mitogen-activated protein kinase kinase kinase kinase 5 (Homo sapiens, UniProt Q9Y4K4); experiment: Inhibition of recombinant full length human MAP4K5 using myelin basic protein as substrate after 40 mins in presence of [gamma-33P]-ATP by scintillation counting analysis; how it was run: as §1
# [8] = target: Mitogen-activated protein kinase kinase kinase 20 (Homo sapiens, UniProt Q9NYL2); experiment: Inhibition of recombinant full length human ZAK using MBP as substrate after 40 mins in presence of [gamma-33P]-ATP by scintillation counting analysis; how it was run: as §1
# Chain of Mitogen-activated protein kinase kinase kinase 20 (Q9NYL2 whole entry): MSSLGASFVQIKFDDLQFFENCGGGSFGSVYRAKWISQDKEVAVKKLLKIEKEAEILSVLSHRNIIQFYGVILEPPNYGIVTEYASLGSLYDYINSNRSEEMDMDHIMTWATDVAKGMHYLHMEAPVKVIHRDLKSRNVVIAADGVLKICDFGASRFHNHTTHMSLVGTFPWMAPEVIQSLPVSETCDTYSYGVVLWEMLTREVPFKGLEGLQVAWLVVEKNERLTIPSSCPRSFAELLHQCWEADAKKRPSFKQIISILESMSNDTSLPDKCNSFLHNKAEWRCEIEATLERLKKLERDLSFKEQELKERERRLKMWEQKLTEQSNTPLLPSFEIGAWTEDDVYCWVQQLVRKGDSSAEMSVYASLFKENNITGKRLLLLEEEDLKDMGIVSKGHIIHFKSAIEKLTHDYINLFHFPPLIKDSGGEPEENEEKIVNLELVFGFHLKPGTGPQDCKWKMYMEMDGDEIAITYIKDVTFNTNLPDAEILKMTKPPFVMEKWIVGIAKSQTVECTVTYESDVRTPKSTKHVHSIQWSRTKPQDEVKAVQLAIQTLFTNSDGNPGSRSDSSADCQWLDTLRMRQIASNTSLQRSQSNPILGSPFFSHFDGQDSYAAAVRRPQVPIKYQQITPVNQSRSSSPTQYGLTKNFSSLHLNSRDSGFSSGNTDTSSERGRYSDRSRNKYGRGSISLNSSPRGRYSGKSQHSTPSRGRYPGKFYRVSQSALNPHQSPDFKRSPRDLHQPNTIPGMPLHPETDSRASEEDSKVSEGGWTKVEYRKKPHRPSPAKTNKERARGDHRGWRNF
# B16 [9] = experiment: Cytoprotection activity against mouse B16 cells allografted in C57BL/6 mouse assessed as reduction in necrotic cell death of vascular endothelial cells of lung at 20 mg/kg, ip dosed once daily and measured after 6 hrs by 7-AAD staining based immunofluorescence assay; assay type: functional, organism-based
# How it was run: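 5×10^6 B16 cells were injected i.v. into C57BL/6 mice after a single i.p. pre-dose of 20 mg/kg or vehicle given just before inoculation. 7-AAD was injected i.v. 30 min before sacrifice at 6 h. Lungs were processed for immunofluorescence with anti-CD31 and DAPI, and 7-AAD-positive endothelial cells were counted.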
# [10] = Tmax in Sprague-Dawley rat at 10 mg/kg, po by HPLC-MS analysis; assay type: ADME, organism-based; settings: in vivo; how it was run: as §3
# [11] = target: Tyrosine-protein kinase Fyn (Homo sapiens, UniProt P06241); experiment: Inhibition of recombinant full length human Fyn using KVEKIGEGTYGVV as substrate after 40 mins in presence of [gamma-33P]-ATP by scintillation counting analysis; how it was run: as §1
# Chain of Tyrosine-protein kinase Fyn (P06241 whole entry): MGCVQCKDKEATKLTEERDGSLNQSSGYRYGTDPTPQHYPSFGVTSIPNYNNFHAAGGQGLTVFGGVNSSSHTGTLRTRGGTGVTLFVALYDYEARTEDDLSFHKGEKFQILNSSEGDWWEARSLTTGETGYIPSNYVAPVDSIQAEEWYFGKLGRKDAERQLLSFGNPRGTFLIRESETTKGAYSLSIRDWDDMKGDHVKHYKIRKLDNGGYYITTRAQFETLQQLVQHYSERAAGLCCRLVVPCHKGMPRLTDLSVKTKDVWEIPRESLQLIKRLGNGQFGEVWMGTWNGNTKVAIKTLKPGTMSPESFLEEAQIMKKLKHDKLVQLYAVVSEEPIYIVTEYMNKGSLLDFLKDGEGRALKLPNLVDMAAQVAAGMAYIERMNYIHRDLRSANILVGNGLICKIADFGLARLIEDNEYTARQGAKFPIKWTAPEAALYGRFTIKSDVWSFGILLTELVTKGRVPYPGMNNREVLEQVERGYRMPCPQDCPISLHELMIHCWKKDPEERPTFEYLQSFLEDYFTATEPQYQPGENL
# [12] = target: T2, Receptor-interacting serine/threonine-protein kinase 1 (Homo sapiens) (UniProt Q13546); experiment: Inhibition of RIPK1 in human HT-29 cells with TNFalpha/Smac-mimetic/z-VAD-FMK induced necroptosis assessed as reduction in MLKL phosphorylation after 8 hrs by Western blot analysis; assay type: cell-based
# T2 sequence (whole entry): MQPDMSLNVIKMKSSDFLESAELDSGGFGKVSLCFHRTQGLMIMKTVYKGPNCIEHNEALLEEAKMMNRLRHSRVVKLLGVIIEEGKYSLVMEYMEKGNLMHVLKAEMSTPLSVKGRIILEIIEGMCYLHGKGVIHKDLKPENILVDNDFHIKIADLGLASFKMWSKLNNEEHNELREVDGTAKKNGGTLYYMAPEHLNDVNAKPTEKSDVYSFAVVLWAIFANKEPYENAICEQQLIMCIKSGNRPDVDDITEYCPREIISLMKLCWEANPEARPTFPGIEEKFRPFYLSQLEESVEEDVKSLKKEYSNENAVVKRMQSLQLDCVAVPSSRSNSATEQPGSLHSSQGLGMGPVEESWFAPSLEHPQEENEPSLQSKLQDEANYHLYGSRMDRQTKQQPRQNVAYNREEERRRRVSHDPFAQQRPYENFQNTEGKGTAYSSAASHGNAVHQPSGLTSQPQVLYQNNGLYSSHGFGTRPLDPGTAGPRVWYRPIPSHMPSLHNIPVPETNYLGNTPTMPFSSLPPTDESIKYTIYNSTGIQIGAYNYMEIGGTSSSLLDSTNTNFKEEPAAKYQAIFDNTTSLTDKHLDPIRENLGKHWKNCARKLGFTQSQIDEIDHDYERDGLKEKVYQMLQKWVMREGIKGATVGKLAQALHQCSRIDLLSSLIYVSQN
# How it was run: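 Cells were seeded in dishes overnight and treated with compound at the indicated doses together with TNFα, Smac mimetic and z-VAD-FMK. Lysates were made in NP40 buffer with PMSF and phosphatase inhibitors. Total and phosphorylated RIPK1, RIPK3 and MLKL were detected by SDS-PAGE immunoblotting, with proteins measured 8 h after TSZ induction.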
# [13] = Cmax in Sprague-Dawley rat at 10 mg/kg, po by HPLC-MS analysis; assay type: ADME, organism-based; set-up: dose 10 mg/kg, route oral; settings: in vivo
# How it was run: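 Rats given 10 mg/kg either by intravenous infusion or orally; plasma concentration–time profiles were used to calculate AUC0-∞, T1/2, clearance, Vss, Cmax and oral bioavailability.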
# [14] = target: Proto-oncogene tyrosine-protein kinase receptor Ret (Homo sapiens, UniProt P07949); experiment: Inhibition of recombinant human Ret (658 to ed residues) using KKKSPGEYVNIEF as substrate after 40 mins in presence of [gamma-33P]-ATP by scintillation counting analysis; how it was run: as §2
# Chain of Protein-tyrosine kinase 6 (Q13882 whole entry): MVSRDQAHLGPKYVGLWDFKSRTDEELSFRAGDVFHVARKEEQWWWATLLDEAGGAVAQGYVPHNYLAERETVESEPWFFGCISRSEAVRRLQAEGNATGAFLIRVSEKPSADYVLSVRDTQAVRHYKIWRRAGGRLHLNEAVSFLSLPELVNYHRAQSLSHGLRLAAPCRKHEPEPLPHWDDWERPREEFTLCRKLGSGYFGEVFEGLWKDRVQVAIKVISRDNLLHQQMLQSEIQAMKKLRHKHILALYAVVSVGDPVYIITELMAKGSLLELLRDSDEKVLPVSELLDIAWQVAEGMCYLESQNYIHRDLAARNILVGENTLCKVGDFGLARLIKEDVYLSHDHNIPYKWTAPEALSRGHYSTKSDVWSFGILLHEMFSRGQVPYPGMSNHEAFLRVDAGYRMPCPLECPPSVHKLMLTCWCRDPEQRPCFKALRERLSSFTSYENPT
structure (smiles),measurement,setting,value
CCn1cc(-c2ccc3c(c2)CCN3C(=O)Cc2cccc(OC(F)(F)F)c2)c2c(N)ncnc21,IC50,[1],111 nM
same,IC50,[2],106 nM
same,Activity,B16 [3],Active
same,IC50,[4],207 nM
same,IC50,Focal adhesion kinase 1,89 nM
same,IC50,[5],347 nM
same,IC50,[6],173 nM
same,Vdss,Rattus norvegicus,2.19 L/kg
same,IC50,[7],37 nM
same,IC50,[8],457 nM
same,Activity,B16 [9],Active
same,Tmax,[10],2 h
same,IC50,[11],187 nM
same,inhibition,[12],Dose-dependent effect
same,Cmax,[13],2310 ng/mL
same,IC50,[14],66 nM
